Measured values gathered from unrelated publications.
Each line is one published result; the experiments were not run side by side.
Target: cAMP-dependent protein kinase catalytic subunit beta (PRKACB, Homo sapiens, UniProt P22694)

Cn1cnc(Br)c1C1=CN(c2ncnc3[nH]cnc23)CCS1
inhibition (enzyme activity; inhibitor; radiometric; 50 nM): 18.7%

Nc1ncnc2occ(-c3ccc(NC(=O)Nc4cc(C(F)(F)F)ccc4F)cc3)c12
remaining activity (enzyme activity; inhibitor; 20 µM): 22%

O=C(Nc1cccnn1)N1CCC(=Cc2cccc(Oc3ccc(C(F)(F)F)cn3)c2)CC1
remaining binding (cell-free assay; competition with immobilised ligand; 1 µM): 100%

COc1cc(Cl)c(C(=O)N[C@@H](CN[C@H]2CC[C@@H](N)CC2)Cc2ccc(C#N)cc2)cc1-c1ccc(CN[C@H](C)c2ccc(C)cc2)o1
remaining activity (enzyme activity; inhibitor; 1 µM): 66%

CC(C)(O)[C@H]1CC[C@H](Nc2ccc3ncc(-c4cccc(C(F)(F)F)c4)n3n2)CC1
remaining activity (enzyme activity; inhibitor; 1 µM): 97.7%

C[C@H](c1ccnc(Nc2nc3ccc(-c4cc(N(C)C)ncn4)cc3[nH]2)c1)N1CCN(C(=O)CC(F)(F)F)CC1
remaining binding (cell-free assay; competition with immobilised ligand; 0.1 µM): 100%

Cc1ccc(C(=O)NCc2ccsc2)cc1C#Cc1cn(C(C)C)c2ncnc(N)c12
activity vs control (enzyme activity; inhibitor; 1 µM): 111%

C[C@@H]1CN(c2cc(-c3nn(C)c4ccc(OC5(C)CC5)cc34)ncn2)C[C@H](C)O1
remaining binding (cell-free assay; competition with immobilised ligand; 1 µM): 100%

Cc1sc(C(=O)NC2COC2)cc1-n1cc(NC(=O)Nc2c(F)cccc2Cl)cn1
remaining activity (enzyme activity; inhibitor; 10 µM): 104%

Cc1ccc(C(=O)Nc2ccc(CN3CCN(C)CC3)c(C(F)(F)F)c2)cc1C#Cc1cnc2cccnn12
remaining activity (enzyme activity; inhibitor; 23.5 nM): 83%

CN1CC(Oc2cnc(C#N)cc2-c2ccn3nc(NC(=O)C4CC4)cc3c2)C1
inhibition (enzyme activity; inhibitor; 1 µM): -10%

O=C(Nc1cnn(-c2csc(C(=O)NC3COC3)c2)c1)Nc1ccccc1Cl
remaining activity (enzyme activity; inhibitor; 5 µM): 99%

COc1cc(-c2cc(-c3ccc(N4CCNCC4)cc3)cnc2C)cc(OC)c1OC
inhibition (enzyme activity; inhibitor; 1 µM): 3%
